Activity calls are given as the source filed them. The calls are words filed in the database; no cut-off is given here.
Key:
[1] = tested on: Zika virus; experiment: (§1) Antiviral activity against ZIKV FLR infected in Vero cells assessed as inhibition of viral replication by measuring reduction in cytopathic effect at 10 uM preincubated with compounds for 2 hrs followed by replacement with fresh media containing compounds and measured after 48 hrs by MTT assay relative to control; assay type: functional; details: time 50 hrs
In short: (§2)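 Monolayers of 2 × 10^4 cells/well in DMEM with 2% FBS. Infected at 0.1 MOI together with compound for 2h. Wells washed with PBS, then fresh medium with compound added in duplicate and incubated 48h at 37 °C. Supernatant titred by end-point dilution: half-log dilutions on Vero monolayers in quadruplicate for 5–7 days, CPE by microscope then MTT. TCID50 compared with untreated; EC50 from dose-response fit of ≥2 independent experiments.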

[2] = tested on: Zika virus; experiment: as §1, with “1” for “10”; assay type: functional; details: time 50 hrs; in short: as §2
[3] = tested on: Zika virus; experiment: Antiviral activity against ZIKV FLR infected in Vero cells assessed as reduction in NS3 viral protein level at 1 to 3 uM incubated for 48 hrs by Western blot analysis; assay type: functional, organism-based; details: dose 1-3 µM
In short: (§3)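 8 × 10^5 Vero cells infected at MOI 0.1 for 2h. Virus removed and cells cultured 48h in fresh medium with 2% FBS plus compound. Cells lysed in ice-cold RIPA buffer and equal total protein separated by SDS-PAGE, then transferred to PVDF. Probed with antibodies to ZIKV NS3, capsid and NS5, with β-actin as loading reference.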

[4] = tested on: Zika virus; experiment: Antiviral activity against ZIKV FLR infected in Vero cells assessed as inhibition of viral replication by measuring reduction in cytopathic effect at 1 uM preincubated with compounds for 2 hrs followed by replacement with fresh media containing compounds and further incubated for 48 hrs in presence of 1 mM GSH by MTT assay; assay type: functional, organism-based; details: time 50.0 hrs; in short: as §2
[5] = tested on: Zika virus; experiment: Antiviral activity against ZIKV FLR infected in Vero cells assessed as inhibition of viral replication by measuring reduction in cytopathic effect preincubated with compounds for 2 hrs followed by replacement with fresh media containing compounds and measured after 48 hrs by MTT assay; assay type: functional, organism-based; in short: as §2
[6] = tested on: Zika virus; experiment: as §1, with “0.3” for “10”; assay type: functional; set-up: scale not given: the % may be the effect or the level left; details: time 50 hrs; in short: as §2
[7] = tested on: Zika virus; experiment: as §1, with “>=3” for “10”; assay type: functional; set-up: scale not given: the % may be the effect or the level left; details: time 50 hrs; in short: as §2
[8] = tested on: Zika virus; experiment: Antiviral activity against ZIKV FLR infected in Vero cells assessed as reduction in number of viral RNA copies by qRT-PCR analysis; assay type: functional, organism-based; details: dose 0.3-10 µM
In short: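 Viral RNA measured in cell supernatant after compound treatment. Copies/mL calculated from a standard curve.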

[9] = tested on: Zika virus; experiment: Antiviral activity against ZIKV FLR infected in Vero cells assessed as reduction in NS5 viral protein level at 1 to 3 uM incubated for 48 hrs by Western blot analysis; assay type: functional, organism-based; details: dose 1-3 µM; in short: as §3
[10] = tested on: Zika virus; experiment: Antiviral activity against ZIKV HN16 infected in Vero cells assessed as inhibition of viral replication by measuring reduction in cytopathic effect preincubated with compounds for 2 hrs followed by replacement with fresh media containing compounds and measured after 48 hrs by MTT assay; assay type: functional, organism-based; in short: as §2
[11] = tested on: Zika virus; experiment: Antiviral activity against ZIKV FLR infected in Vero cells assessed as reduction in capsid protein level at 1 to 3 uM incubated for 48 hrs by Western blot analysis; assay type: functional, organism-based; details: dose 1-3 µM; in short: as §3
[12] = tested on: Zika virus; experiment: Antiviral activity against ZIKV FLR infected in human U87 cells assessed as inhibition of viral replication at 0.3 uM pretreated with compounds for 2 hrs followed by replacement with fresh medium containing compound and measured after 48 hrs by MTT assay relative to control; assay type: functional; details: U-87 MG, time 50 hrs; in short: as §2
[13] = tested on: Zika virus; experiment: Antiviral activity against ZIKV FLR infected in human U87 cells assessed as inhibition of viral replication at 1 uM pretreated with compounds for 2 hrs followed by replacement with fresh medium containing compound and measured after 48 hrs by MTT assay relative to control; assay type: functional; details: U-87 MG, time 50 hrs; in short: as §2
[14] = tested on: Zika virus; experiment: Antiviral activity against ZIKV FLR infected in human U87 cells assessed as inhibition of viral replication at 3 uM pretreated with compounds for 2 hrs followed by replacement with fresh medium containing compound and measured after 48 hrs by MTT assay relative to control; assay type: functional; details: U-87 MG, time 50 hrs; in short: as §2
[15] = tested on: Zika virus; experiment: Antiviral activity against ZIKV FLR infected in human U87 cells assessed as inhibition of viral replication at 10 uM pretreated with compounds for 2 hrs followed by replacement with fresh medium containing compound and measured after 48 hrs by MTT assay relative to control; assay type: functional; details: U-87 MG, time 50 hrs; in short: as §2
[16] = tested on: Zika virus; experiment: Antiviral activity against ZIKV FLR infected in human U87 cells assessed as inhibition of viral replication pretreated with compounds for 2 hrs followed by replacement with fresh medium containing compound and measured after 48 hrs by MTT assay; assay type: functional, organism-based; details: U-87 MG; in short: as §2
[17] = tested on: Zika virus; experiment: Antiviral activity against ZIKV FLR infected in mosquito C6/36 cells assessed as inhibition of viral replication pretreated with compounds for 2 hrs followed by replacement with fresh medium containing compound and measured after 48 hrs bt MTT assay; assay type: functional, organism-based; in short: as §2
[18] = tested on: U-87 MG; experiment: Cytotoxicity against human U87 cells assessed as reduction in cell viability; assay type: toxicity, cell-based; details: u-87mg atcc
[19] = tested on: dengue virus type 2; experiment: Antiviral activity against Dengue virus serotype 2 K0049 infected in Vero cells assessed as inhibition of viral replication pretreated for 2 hrs followed by replacement with fresh medium containing compound and measured after 48 hrs by MTT assay; assay type: functional, organism-based; in short: as §2
[20] = tested on: dengue virus type 3; experiment: Antiviral activity against Dengue virus serotype 3 7431 infected in Vero cells assessed as inhibition of viral replication pretreated for 2 hrs followed by replacement with fresh medium containing compound and measured after 48 hrs by MTT assay; assay type: functional, organism-based; details: Dengue virus, 7431, Vero; in short: as §2
[21] = tested on: Zika virus; experiment: Antiviral activity against ZIKV FLR infected in Vero cells assessed as reduction in viral titer at 1 uM preinoculated virus for 2 hrs with cells followed by washout of unattached viruses and further incubated with compound for 48 hrs by MTT assay relative to control; assay type: functional; set-up: scale not given: the % may be the effect or the level left
In short: (§4)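 Cells inoculated with 0.1 MOI virus for 2h, then unattached virus removed by PBS wash. Compound at 1 μM added either right after washout (0h-posttreatment) or 2h after washout (2h-posttreatment). Incubated to 48h at 37 °C, then supernatant TCID50 determined by end-point dilution with CPE/MTT read-out in quadruplicate on Vero cells, relative to untreated.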

[22] = tested on: Zika virus; experiment: Antiviral activity against ZIKV […] infected in Vero cells assessed as reduction in viral titer at 1 uM preinoculated virus for 2 hrs with cells followed by washout of unattached viruses and further incubated with compound for 46 hrs starting from 2 hrs post washout by MTT assay relative to control; assay type: functional; set-up: scale not given: the % may be the effect or the level left; in short: as §4

## COc1cccc(/C=C/c2nc3ccc(N4CCOCC4)cc3c(=O)n2-c2cccc(C(C)(C)C)c2)n1
[1]
  inhibition at 10 µM: 99.9%
[2]
  inhibition at 1 µM: 90%
[3]
  Activity: Active
[4]
  Activity: Active
[5]
  EC50: 180 nM
[6]
  Activity: 68%
[7]
  Activity: >99.9%
[8]
  Activity: Dose-Dependent Effect
[9]
  Activity: Active
[10]
  EC50: 86 nM
[11]
  Activity: Active
[12]
  inhibition at 0.3 µM: 90%
[13]
  inhibition at 1 µM: 97%
[14]
  inhibition at 3 µM: 99%
[15]
  inhibition at 10 µM: > 99.9%
[16]
  EC50: 100 nM
[17]
  EC50: 230 nM
[18]
  CC50: > 20000 nM
[19]
  EC50: 210 nM
[20]
  EC50: 120 nM
[21]
  Activity: 68%
[22]
  Activity: 68%
